Assay outcomes as filed in PubChem BioAssay.
MITF act: activators of MITF-driven TRPM1 promoter activity in SK-MEL-5 cells; SK-MEL-5 TRPM1-promoter luciferase, 24 h; % of positive control, neutral wells = 0; activation, % at 12.5 µM; actives 0.75% (n = 300,000); AID 588334;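 active means mean activation of at least 80% with every replicate also reaching 80%; inconclusive means mean reaches 80% but some replicate falls short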;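 further: 0% = neutral control wells and 100% = parthenolide positive control wells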
Env fusion inh: blocks HIV Env-driven cell-cell fusion. AID 651610. actives 1.1% (n = 360,000). inhibition, % at 12.3 µM. HeLa-JRFL Env/CEM21 cell fusion, luciferase;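 active means mean replicate inhibition score of at least 50 and every replicate individually at or above 50; inconclusive means only one of the two criteria met; inactive means mean below 50 and not all replicates reaching 50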;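 further: 0% = plate neutral controls and 100% = maraviroc near 300 nM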
Wnt act: Wnt/beta-catenin pathway activation. Wnt/beta-catenin reporter cell assay, activator, plate reader. actives 1.2% (n = 300,000). activation, % at 9.35 µM; in the data active means activation above about 30%, passing the limit was not always enough; inconclusive means no clear call, values can overlap the other calls;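 further: 0% = neutral control wells and 100% = positive control wells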
esBAF inh: inhibitors of esBAF chromatin remodeling in mouse ES cells | reporter increase, % at 12.5 µM | Bmi1-luciferase knock-in reporter, 24 h; 100% = twice the neutral-well signal | actives 2% (n = 350,000); in the data active means activation above about 40%; inconclusive means no clear call, values can overlap the other calls;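 further: 0% = median of the plate's neutral control wells and 100% = double that signal; a rise in the Bmi1 reporter signal indicates esBAF inhibition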
ERAP1 inh: inhibitors of human ERAP1 aminopeptidase; Q9NZ08; recombinant ERAP1, Leu-AMC fluorescence, 60 min; inhibition, % at 10.7 µM; actives 0.15% (n = 340,000); AID 652197;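 active means mean replicate inhibition of at least 30%, or all replicates individually reaching that 30% level; inactive means mean below 30% and not every replicate reaching it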;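 further: 0% = neutral control wells and 100% = L-leucinethiol positive control wells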
Target sequence (Q9NZ08 whole entry, looked up): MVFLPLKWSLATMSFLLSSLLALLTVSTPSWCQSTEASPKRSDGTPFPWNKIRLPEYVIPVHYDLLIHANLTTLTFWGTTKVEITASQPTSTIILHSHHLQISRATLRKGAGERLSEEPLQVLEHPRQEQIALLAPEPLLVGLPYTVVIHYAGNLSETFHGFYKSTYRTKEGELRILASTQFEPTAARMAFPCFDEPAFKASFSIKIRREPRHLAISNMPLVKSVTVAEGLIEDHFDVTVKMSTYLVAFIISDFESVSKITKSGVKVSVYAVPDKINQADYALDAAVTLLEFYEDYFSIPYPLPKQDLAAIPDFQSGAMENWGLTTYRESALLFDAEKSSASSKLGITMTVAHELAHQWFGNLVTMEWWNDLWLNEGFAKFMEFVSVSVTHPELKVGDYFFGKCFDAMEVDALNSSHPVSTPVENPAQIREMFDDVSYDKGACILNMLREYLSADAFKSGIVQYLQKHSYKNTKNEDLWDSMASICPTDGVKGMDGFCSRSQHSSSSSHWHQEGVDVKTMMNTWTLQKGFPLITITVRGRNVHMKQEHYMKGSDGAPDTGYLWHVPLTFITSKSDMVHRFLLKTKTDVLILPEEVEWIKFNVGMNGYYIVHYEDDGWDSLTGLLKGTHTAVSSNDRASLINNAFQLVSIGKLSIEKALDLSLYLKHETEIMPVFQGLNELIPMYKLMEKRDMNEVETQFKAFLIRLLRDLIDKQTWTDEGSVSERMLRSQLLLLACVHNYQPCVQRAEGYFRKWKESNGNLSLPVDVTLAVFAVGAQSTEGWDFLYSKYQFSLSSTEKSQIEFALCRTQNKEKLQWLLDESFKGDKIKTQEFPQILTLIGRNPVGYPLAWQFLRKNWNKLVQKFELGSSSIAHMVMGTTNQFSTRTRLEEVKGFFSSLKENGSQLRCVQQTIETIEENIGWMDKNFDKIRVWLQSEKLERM
Cneo AK release: causes C. neoformans cell lysis | actives 0.2% (n = 360,000) | AID 651654 | lysis activity, % at 15 µM | adenylate kinase release luminescence, 4 h; normalised: neutral wells 0, clomiphene wells 100;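 active means mean lysis activity across replicates of at least 80%, whatever share of replicates individually reach that level; inactive means mean lysis activity below 80%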
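Assay system: C. neoformans cells. Amount: yeast cell density of 5 × 10^6 cells/mL. Technique: AK luminescence. Buffer or medium: YPD. Times: static 4 h at 37 °C with compound, 1 h detection. Dosing: single-point compound dose. Read-out: lysis from increased AK signal.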
Active calls of the source: *; i = inactive; ? = inconclusive; · = no result shown; ! = a repeat was not active; [ ] = dose if it differs, or a comment. This is a sample that favours compounds with a hit; in the whole collection about 3.5% have one here.

SMILES	MITF act	Env fusion inh	Wnt act	esBAF inh	ERAP1 inh	Cneo AK release
Cc1nc(-c2ccccc2)nc2[nH]c(C(C)C)cc(=O)c12	5	0	68*	-5	·	-1
CCCNC(=O)Nc1ccc2c(c1)C(=O)N(C)C[C@H](OC)[C@@H](C)CN(C(=O)CC)[C@H](C)CO2	·	-1[16.7 µM]	·	-4	·	1
COc1ccc(-n2cnc3sc(-c4ccccc4)cc3c2=O)cc1	124*	·	·	34	·	0
CCOc1ccccc1-n1nnnc1SCC(=O)NC(=O)Cc1ccccc1	-4	-8	-1	1	33*	·
COc1ccc(CN(C)C[C@H]2OCCCC[C@@H](C)Oc3ccc(NC(=O)CCCN(C)C)cc3C(=O)N([C@@H](C)CO)C[C@H]2C)cc1	·	21[16.7 µM]	·	-1	1	-1
COc1cc(C)ccc1OCc1cc(C(=O)NCCN2CCOCC2)no1	107*	·	26	63*	2	-2
CC(=O)Nc1ccc(C(=O)OCC(=O)NC(=O)NCc2ccccc2)cc1	·	71*	18	0	-6	0
c1ccc(Cn2c(-c3cncs3)nc3ccccc32)cc1	47	-1	·	66*	·	0
C[C@H](CO)N1C[C@H](C)[C@@H](CN(C)C(=O)CC2CC2)Oc2cc(C#CC(C)(C)O)ccc2S1(=O)=O	·	-10[16.7 µM]	·	4	3	1
C[C@@H]1CN([C@H](C)CO)C(=O)Cc2cc(NC(=O)NC3CCCCC3)ccc2O[C@@H]1CN(C)C(=O)Nc1ccc2c(c1)OCO2	·	16[16.7 µM]	·	1	1	53
CCC(=O)Nc1cccc(NC(=S)NC(=O)c2ccc(Cl)cc2)c1	54	·	-3	61*	·	-2
COCCN(C(=O)COC(=O)c1ccc2c(c1)OCCO2)c1c(N)n(Cc2ccccc2)c(=O)[nH]c1=O	-13	·	-3	-1	0	·
COc1ccc(N/C(C)=C/C(=O)c2ccccc2)cc1	120*	-25	24	·	1	-2
C[C@@H]1CCCCO[C@@H](CN(C)Cc2ccc(C(=O)O)cc2)[C@@H](C)CN([C@@H](C)CO)C(=O)c2cc(NC(=O)CCC(F)(F)F)ccc2O1	·	-7[16.7 µM]	·	1	-1	0
COc1ccccc1NC(=O)N[C@@H]1CC[C@H](CCn2cc(-c3ccccc3OC)nn2)O[C@@H]1CO	·	-30[16.7 µM]	·	5	2	0
CC(=O)c1sc(N/N=C/c2cccc(O)c2)nc1C	93*	-56	17	63*	9	-8
COC(=O)C[C@H]1CC[C@@H]2[C@H](COC[C@H](O)CN2C(=O)Nc2ccccc2OC)O1	·	16[16.7 µM]	·	0	3	-1
C[C@H](CO)N1C[C@H](C)[C@H](CN(C)C(=O)NC2CCCCC2)Oc2ccc(NS(=O)(=O)c3ccc(F)cc3)cc2C1=O	·	16[16.7 µM]	·	2	-1	-12
C[C@H]1CCCCO[C@H](CN(C)C)[C@@H](C)CN([C@@H](C)CO)C(=O)c2cc(NC(=O)Nc3ccccc3)ccc2O1	·	-34[16.7 µM]	·	-2	-2	8
CCOC(=O)c1c(C)[nH]c(C(=O)OCC(=O)NCc2ccco2)c1C	·	-3	·	49*	2	1
O=C(NCC1CC1)[C@H]1[C@H](CO)[C@H]2Cn3c(ccc(C4=CCCC4)c3=O)[C@H]2N1Cc1ccccc1F	·	4[16.7 µM]	·	6	-6	-3
O=C(Nc1ccccc1)OCCc1ccccn1	51	·	13	80*	-2	0
C[C@@H](C(=O)NCc1ccccc1)[C@@H]1C[C@@]1(C)[C@@H](NC(=O)OCc1ccccc1)c1ccccc1	8	-26	-4	6	·	1
CC(=O)Nc1nc(-c2ccc3ccccc3c2)cs1	94*	-149	48*	31	-3	0
O=c1c2ccc(F)cc2sn1-c1ccccc1	·	35	-2	22	·	-1
SMILES	MITF act	Env fusion inh	Wnt act	esBAF inh	ERAP1 inh	Cneo AK release
Cc1ccc(-n2c(-c3ccc(Cl)cc3)c[n+]3c2CCC3)cc1	·	-13	1	·	·	·
COc1cccc(S(=O)(=O)N2C[C@H](O)COC[C@H]3O[C@@H](CC(=O)N4CCOCC4)CC[C@@H]32)c1	·	·	·	-1	-1	2
CCC(C)NC(=O)C1CCCN(S(=O)(=O)c2ccc3c(c2)CC(C)N3C(C)=O)C1 (stereo unspecified)	-4	59*	-2	0	0	-1
Cc1ccc(SC2=C(Sc3ccc(C)cc3)C(=O)c3ccccc3C2=O)cc1	-19	17	14	42*	4	-10
CCC(=O)Nc1ccc2c(c1)ncn2-c1ccc(OC)cc1	24	-87	·	36	·	-4
C[C@@H]1CN([C@H](C)CO)S(=O)(=O)c2ccc(C3=CCCC3)cc2O[C@@H]1CN(C)C(=O)C1CC1	·	-1[16.7 µM]	·	·	·	·
COc1cccc(S(=O)(=O)N(C)C[C@H]2OCc3cnnn3CCCC(=O)N([C@H](C)CO)C[C@H]2C)c1	·	8[16.7 µM]	-1	6	0	103*!
CNC[C@@H]1OCCCC[C@@H](C)Oc2ccc(NC(=O)Nc3ccc(C(F)(F)F)cc3)cc2C(=O)N([C@H](C)CO)C[C@H]1C	·	-8[16.7 µM]	·	2	·	-6
CCOC(=O)c1c(C)cc2c(CO)n[nH]c(=O)c2c1C	·	56*	-7	-9	0	1
CCOc1ccc(-c2nnn(CC(=O)Nc3cccc(OC)c3)n2)cc1OCC	-9	3	33*	0	·	0
COc1ccc(NC(=O)N[C@H]2CC[C@H](CCNS(=O)(=O)c3ccccc3F)O[C@H]2CO)cc1	·	9[16.7 µM]	·	0	0	-2
Cc1cc(C(=O)CN2C(=O)NC3(CCCCC3)C2=O)c(C)n1Cc1ccc2c(c1)OCO2	32	-36	·	51*	·	-1
CC(=O)Nc1ccc(CN2C(=O)C(CCc3ccccc3)ON=C2c2cnccn2)cc1 (stereo unspecified)	·	-14	7	47*	·	-1
CC(=O)c1ccc(NC(=O)c2cccc(S(=O)(=O)N3CCN(C)CC3)c2)cc1	74	5	6	58*	0	5
CC(=O)N1[C@H](CO)[C@H](c2ccc(-c3cccc(F)c3)cc2)[C@H]1CNC(=O)C1CC1	·	·	·	7	·	-1
O=C(O)c1cnn(-c2nc(-c3ccc(Cl)cc3)cs2)c1C(F)(F)F	68	-21	10	76*	-10	-3
CCN(CC)c1ncnc2ccc(Br)cc12	-6	87*	·	-3	·	-1
N#Cc1ccc(-c2ccc([C@H]3[C@H](CO)N4C(=O)CN(C(=O)C5CC5)C[C@@H]34)cc2)cc1	·	·	·	·	38*	·
O=C(NCCc1ccc(Cl)cc1)c1ccc(Br)s1	?	-43	18	64*	0	6
COc1ccc(C(=O)OCC(=O)Nc2ccc3c(c2)OCCO3)c(OC)c1	3	·	-5	-1	-1	2
O=C(C[C@H]1CC[C@@H]2[C@H](COC[C@@H](O)CN2S(=O)(=O)c2cccc(Cl)c2)O1)NCCCN1CCOCC1	·	·	·	-9	·	-4
C[C@@H]1CN([C@H](C)CO)C(=O)c2cc(/C=C/c3ccccc3)cnc2O[C@@H]1CN(C)C(=O)C1CC1	·	·	·	·	3	·
O=[N+]([O-])c1ccccc1/C=C\C=N\N1CCN(c2ccccc2)CC1	13	8	25	12	-1	0
CCOC(=O)c1ccc(NC(=O)c2cc3ccccc3o2)cc1	111*	·	·	25	·	0
